A word on the pIC50: it is −log10 of the IC50, conventionally taken in molar units.

The target of data set [1] is Matrix metalloproteinase-9 (Homo sapiens, UniProt P14780). The data set is described as follows: Inhibition of recombinant human MMP-9 using Mca-Lys-Pro-Leu-Gly-Leu-Dap(Dnp)-Ala-Arg-NH2 as substrate preincubated for 3 hrs followed by substrate addition measured every 10 secs for 15 mins by fluorometric assay.
The nature of data set [2]: Metal chelating activity assessed as compound-Zn2+ complex formation by measuring free metal ion levels at compound to metal molar ratio 10 at pH 6 by potentiometric titration method.
In data set [3] the target is 72 kDa type IV collagenase (Homo sapiens, UniProt P08253). The data set is described as follows: Inhibition of recombinant human MMP-2 using Mca-Lys-Pro-Leu-Gly-Leu-Dap(Dnp)-Ala-Arg-NH2 as substrate preincubated for 3 hrs followed by substrate addition measured every 10 secs for 15 mins by fluorometric assay.
72 kDa type IV collagenase, sequence (P08253 whole entry): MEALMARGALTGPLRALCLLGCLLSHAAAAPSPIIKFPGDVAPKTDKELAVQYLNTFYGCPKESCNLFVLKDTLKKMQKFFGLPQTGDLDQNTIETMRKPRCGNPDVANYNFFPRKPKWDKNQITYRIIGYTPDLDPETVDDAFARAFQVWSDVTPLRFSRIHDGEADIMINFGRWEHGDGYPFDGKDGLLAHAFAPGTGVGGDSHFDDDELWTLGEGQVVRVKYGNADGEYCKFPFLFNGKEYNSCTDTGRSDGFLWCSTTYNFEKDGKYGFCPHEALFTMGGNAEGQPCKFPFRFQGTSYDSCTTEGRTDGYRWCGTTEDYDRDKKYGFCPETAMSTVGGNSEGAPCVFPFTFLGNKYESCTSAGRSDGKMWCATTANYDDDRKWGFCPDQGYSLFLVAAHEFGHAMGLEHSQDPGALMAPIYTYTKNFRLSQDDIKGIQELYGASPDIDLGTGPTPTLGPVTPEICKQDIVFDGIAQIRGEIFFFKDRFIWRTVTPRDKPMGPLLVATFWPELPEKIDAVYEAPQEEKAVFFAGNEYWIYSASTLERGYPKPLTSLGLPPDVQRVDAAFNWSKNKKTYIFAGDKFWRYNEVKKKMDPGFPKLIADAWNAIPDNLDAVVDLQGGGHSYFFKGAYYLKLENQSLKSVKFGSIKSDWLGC
The nature of data set [4]: Metal chelating activity assessed as compound-Zn2+ complex formation at 1:1 metal to compound molar ratio at pH 3 to 8 by potentiometric titration method. The gist of the method:
(§1)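 pH-potentiometric titration in 60% w/w DMSO/H2O, 25.0 ± 0.1 °C, I 0.1 M KCl, 0.1 M KOH titrant. Glass electrode calibrated with HCl/KOH via Gran's method. Ligand (4−7) × 10−4 M at Zn:L 0:1, 1:1 and 1:2, in duplicate. pKw 15.75. Constants were fitted in Hyperquad with a Zn(II) hydrolysis model included.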

The nature of data set [5]: Protonation constant, log K of the compound. The data set is classed as physicochemical. To be noted: 60% w/w DMSO/H2O. The gist of the method: as §1
A short description of data set [6]: Metal chelating activity assessed as compound-Zn2+ complex formation at 1:2 metal to compound molar ratio at pH 3 to 8 by potentiometric titration method. A digest of the protocol: as §1
Data set [7] in a line: Metal chelating activity assessed as compound-Zn2+ complex formation at 1:1 metal to compound molar ratio at pH 3 to 8 by 1H NMR method.
Data set [8] concerns the target Macrophage metalloelastase (Homo sapiens, UniProt P39900). The experiment in a line: Inhibition of recombinant human MMP-12 using Mca-Lys-Pro-Leu-Gly-Leu-Dap(Dnp)-Ala-Arg-NH2 as substrate preincubated for 3 hrs followed by substrate addition measured every 10 secs for 15 mins by fluorometric assay.
The target of a further data set is T1, Interstitial collagenase (Homo sapiens, UniProt P03956).
T1 sequence (P03956 whole entry): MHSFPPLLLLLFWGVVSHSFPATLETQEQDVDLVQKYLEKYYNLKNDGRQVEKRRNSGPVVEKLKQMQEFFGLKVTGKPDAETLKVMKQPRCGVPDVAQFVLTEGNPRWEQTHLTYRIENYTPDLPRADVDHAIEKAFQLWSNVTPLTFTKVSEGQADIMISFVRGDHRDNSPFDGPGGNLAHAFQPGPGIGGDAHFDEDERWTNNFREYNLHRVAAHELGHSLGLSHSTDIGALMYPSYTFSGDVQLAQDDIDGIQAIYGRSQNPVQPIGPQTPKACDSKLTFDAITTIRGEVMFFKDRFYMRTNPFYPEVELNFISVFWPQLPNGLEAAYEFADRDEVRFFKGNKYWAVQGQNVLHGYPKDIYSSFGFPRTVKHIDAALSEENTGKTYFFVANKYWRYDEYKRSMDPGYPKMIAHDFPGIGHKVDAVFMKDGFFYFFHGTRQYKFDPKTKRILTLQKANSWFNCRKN
The experiment in a line: Inhibition of recombinant human MMP-1 using Mca-Lys-Pro-Leu-Gly-Leu-Dap(Dnp)-Ala-Arg-NH2 as substrate preincubated for 3 hrs followed by substrate addition measured every 10 secs for 15 mins by fluorometric assay.

Data set [9] addresses Matrix metalloproteinase-14 (Homo sapiens, UniProt P50281). The experiment in a line: Inhibition of recombinant human MMP-14 catalytic domain using Mca-Lys-Pro-Leu-Gly-Leu-Dap(Dnp)-Ala-Arg-NH2 as substrate preincubated for 3 hrs followed by substrate addition measured every 10 secs for 15 mins by fluorometric assay.
A short description of data set [10]: Drug level in KCl/DMSO/water solution treated with 2-(2-((4'-Methoxy-[1,1'-biphenyl]-4-yl)sulfonyl)phenyl)-acetic hydroxamic acid. It counts as physicochemical. The following applies: buffer.
Data set [11] is filed under the species Homo sapiens. The data set is described as follows: Selectivity ratio of IC50 for recombinant human MMP-2 to IC50 for recombinant human MMP-12.
The species named for data set [12] is Homo sapiens. The experiment in a line: Selectivity ratio of IC50 for recombinant human MMP-9 to IC50 for recombinant human MMP-12.
The species entered for data set [13] is Homo sapiens. The data set is described as follows: Selectivity ratio of IC50 for recombinant human MMP-14 catalytic domain to IC50 for recombinant human MMP-12.

pIC50: −log10 of the molar value. Active and inactive are the calls of the source. No cut-off for these calls is given here. Where only a bound is given, the exact number is not on record here.

Macrophage metalloelastase, sequence (P39900 whole entry): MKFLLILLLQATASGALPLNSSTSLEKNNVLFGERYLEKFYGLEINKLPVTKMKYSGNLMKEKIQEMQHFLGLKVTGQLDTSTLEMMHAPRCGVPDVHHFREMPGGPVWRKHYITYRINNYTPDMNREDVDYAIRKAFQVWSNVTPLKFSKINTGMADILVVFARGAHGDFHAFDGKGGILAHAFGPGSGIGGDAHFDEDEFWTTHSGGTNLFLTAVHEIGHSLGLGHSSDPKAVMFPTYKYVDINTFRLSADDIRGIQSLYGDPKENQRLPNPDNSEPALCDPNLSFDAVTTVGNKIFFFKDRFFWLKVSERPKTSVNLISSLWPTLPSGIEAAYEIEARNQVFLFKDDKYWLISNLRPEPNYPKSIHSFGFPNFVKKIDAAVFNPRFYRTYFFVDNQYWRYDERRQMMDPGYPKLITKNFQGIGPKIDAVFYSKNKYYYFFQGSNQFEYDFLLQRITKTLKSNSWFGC
Matrix metalloproteinase-9, sequence (P14780 whole entry): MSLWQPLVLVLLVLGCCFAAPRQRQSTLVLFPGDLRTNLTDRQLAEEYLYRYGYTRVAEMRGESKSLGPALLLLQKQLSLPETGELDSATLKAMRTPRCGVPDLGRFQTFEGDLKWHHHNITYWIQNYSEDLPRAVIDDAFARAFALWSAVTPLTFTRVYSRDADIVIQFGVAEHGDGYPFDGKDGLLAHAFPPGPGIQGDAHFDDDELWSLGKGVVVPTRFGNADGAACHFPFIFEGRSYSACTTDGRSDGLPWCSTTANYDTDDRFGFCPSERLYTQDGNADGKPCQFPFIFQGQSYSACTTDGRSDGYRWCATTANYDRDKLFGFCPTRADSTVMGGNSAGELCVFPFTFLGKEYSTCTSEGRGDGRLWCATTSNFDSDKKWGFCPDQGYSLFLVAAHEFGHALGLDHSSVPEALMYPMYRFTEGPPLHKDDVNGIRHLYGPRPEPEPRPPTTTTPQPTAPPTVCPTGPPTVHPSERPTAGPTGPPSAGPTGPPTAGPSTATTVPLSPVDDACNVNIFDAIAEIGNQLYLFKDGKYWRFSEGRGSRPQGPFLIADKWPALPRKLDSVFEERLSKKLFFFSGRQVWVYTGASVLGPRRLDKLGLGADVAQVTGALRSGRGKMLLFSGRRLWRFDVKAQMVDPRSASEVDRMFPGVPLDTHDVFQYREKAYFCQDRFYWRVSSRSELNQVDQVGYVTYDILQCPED

Consider `COc1ccc(-c2ccc(S(=O)(=O)c3ccccc3CC(=O)NS(=O)(=O)C(F)(F)F)cc2)cc1`, for which the pIC50 is 4.61 in data set [1], 5.60 in [3] and 5.12 in data set [8]. In addition, the log(activity) in data set [2] is 6.91. The outcome in [4] and in [7] was Active. Moreover, the “log K” value in data set [5] was less than 2. For the same compound, the outcome in [6] was inactive.
For `COc1ccc(-c2ccc(Sc3ccccc3CC(=O)NO)cc2)cc1`, the log(activity) in data set [2] was determined as 6.04. Also, the result in data set [4] and in data set [6] was Active. The “log K” value in [5] is on record as 10.29. The pIC50 on Interstitial collagenase is 3.60; in data set [9], 5.70; in [8], 8.40.
As for `COc1ccc(-c2ccc(Sc3ccccc3CC(=O)O)cc2)cc1`, the log(activity) in data set [2] was determined as 6.04. In addition, the outcome in [4] was Active. Moreover, the outcome in data set [6] was inactive. Further, in data set [8], the pIC50 is 7.40.
Take `COc1ccc(-c2ccc(Sc3ccccc3CC(=O)NS(=O)(=O)C(F)(F)F)cc2)cc1`: the pIC50 was 4.30 in data set [1], 4.34 in data set [3] and 5.68 in [8]. In addition, the log(activity) in [2] was 6.75. The result in [4] and in data set [7] was Active. In addition, the “log K” value in data set [5] was less than 2. In data set [6], the outcome was inactive.
With `COc1ccc(-c2ccc(S(=O)(=O)c3ccccc3CC(=O)O)cc2)cc1`, in data set [2], the log(activity) was found to be 6.1. For the same compound, the outcome in data set [4] and in data set [6] was Active. Further, the Drug metabolism result in data set [10] was “Metabolite_Detected”.
As to `COc1ccc(-c2ccc(Sc3ccccc3CC(=O)NS(C)(=O)=O)cc2)cc1`, the pIC50 in [1] is 4.74; in data set [8], 5.48. Besides, in data set [2], the log(activity) was determined as 6.1. Besides, the result in data set [4] and in data set [7] was Active. For the same compound, the “log K” value in data set [5] came to 5.5. The result in [6] was inactive.
As to `COc1ccc(-c2ccc(S(=O)(=O)c3ccccc3C3CCC(=O)N(O)C3=O)cc2)cc1` (centres undefined), the pIC50 is 5.84 in data set [1]; 6.38 in data set [3]; less than 5.00 on Interstitial collagenase; 5.40 in [9]; 7.40 in [8]. In data set [2], the log(activity) amounted to 6.13. For the same compound, the result in data set [4] and in data set [6] was Active. Also, the log K in [5] was in the range of 9.03 to 9.35.
On to `COc1ccc(-c2ccc(Sc3ccccc3C(CCC(=O)O)C(=O)O)cc2)cc1` (centres undefined), for which the pIC50 is 5.53 in data set [1], 6.18 in data set [3] and 7.59 in [8]. Moreover, the log(activity) in data set [2] turned out to be 6.04. Further, the result in [4] and in data set [6] was Active.
Turning to `COc1ccc(-c2ccc(Sc3ccccc3CP(=O)(O)O)cc2)cc1`, the results for the pIC50 in data set [1], in data set [3] and in data set [8] were 5.95, 6.60 and 6.60, respectively.
For `COc1ccc(-c2ccc(Sc3ccccc3C(=O)CS(C)(=O)=O)cc2)cc1`, the pIC50 is 3.48 in data set [1], 3.64 in [3] and 3.64 in [8].
For the compound `COc1ccc(-c2ccc(S(=O)(=O)c3ccccc3CC(=O)NS(C)(=O)=O)cc2)cc1`, the pIC50 in [1] is 5.43; in [3], 5.44; in data set [8], 5.46. The log(activity) in data set [2] came out at 6.56. The result in data set [4], in data set [6] and in [7] was Active. For the same compound, the “log K” value in [5] amounted to 5.5.
Turning to `COc1ccc(-c2ccc(S(=O)(=O)c3ccccc3C(=O)CS(C)(=O)=O)cc2)cc1`, the negative logarithm of the IC50 (pIC50) in data set [1], in [3] and in [8] was less than 5.00 each time.
In the case of `COc1ccc(-c2ccc(Sc3ccccc3C3CCC(=O)N(O)C3=O)cc2)cc1` (centres undefined), the pIC50 in [1] was 5.24; in data set [3], 6.17; at Interstitial collagenase, 3.59; in [9] it was 4.40; in [8], 7.48. In data set [2], the log(activity) worked out at 6.05. The Ratio IC50 in the data set listed under Homo sapiens [11] amounted to 20; in the data set filed under Homo sapiens [12] it was 176; in the data set filed under Homo sapiens [13], 1200. Further, the outcome in [4] and in [6] was Active. The same compound had a log K in [5] of 9.03 to 9.35.
Consider `COc1ccc(-c2ccc(S(=O)(=O)c3ccccc3CP(=O)(O)O)cc2)cc1`, for which the pIC50 in data set [8] was 6.22.
In the case of `COc1ccc(-c2ccc(S(=O)(=O)c3ccccc3C(CCC(=O)O)C(=O)O)cc2)cc1` (centres undefined), the pIC50 in [1] was 4.84; in data set [3], 5.87; in data set [8], 6.29. Also, the log(activity) in [2] worked out at 6.14. For the same compound, the result in data set [4] and in [6] was Active.

The values are drawn from ChEMBL document CHEMBL4184326, “Development of Thioaryl-Based Matrix Metalloproteinase-12 Inhibitors with Alternative Zinc-Binding Groups: Synthesis, Potentiometric, NMR, and Crystallographic Studies” (J Med Chem, 2018).
